Source: ChEMBL document CHEMBL4732196, “Structural optimization towards promising β-methyl-4-acrylamido quinoline derivatives as PI3K/mTOR dual inhibitors for anti-cancer therapy: The in vitro and in vivo biological evaluation” (Eur J Med Chem, 2021)
Calls of active or inactive are those of the source. The rule behind the calls is not given here.

Experiments:
[1] = molecular target: Dual specificity mitogen-activated protein kinase kinase 5 (Homo sapiens) (UniProt Q13163); experiment: Inhibition of human partial length MEK5 (L98 to P448 residues) expressed in mammalian expression system assessed as residual activity at 10 uM by kinome scan method relative to control
In short: (§1)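 KINOMEscan binding assay, test compound at 10 μM against a 52-kinase panel. % Ctrl = (compound signal − positive control signal)/(negative control signal − positive control signal) × 100, with DMSO as negative control (100%) and a positive control (0%).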

[2] = test system: U-87 MG; experiment: Growth inhibition of human U87MG cells after 72 hrs by sulforhodamine B assay; type: functional, U-87MG ATCC
[3] = molecular target: Receptor-interacting serine/threonine-protein kinase 1 (Homo sapiens) (UniProt Q13546); experiment: Inhibition of human partial length RIPK1 (M1 to K305 residues) expressed in bacterial expression system assessed as residual activity at 10 uM by kinome scan method relative to control
In short: (§2)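 KINOMEscan competitive binding screen at 10 μM test compound against a 52-kinase panel. Output is % Ctrl = (test signal − positive control signal)/(negative control signal − positive control signal) × 100. DMSO is the negative control (100%) and the positive control is set to 0%.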

[4] = molecular target: Cyclin-dependent kinase-like 3 (Homo sapiens) (UniProt Q8IVW4); experiment: Inhibition of human partial length CDKL1 (M1 to D327 residues) expressed in bacterial system assessed as residual activity at 10 uM by kinome scan method relative to control; in short: as §1
[5] = molecular target: Phosphatidylinositol 3-kinase catalytic subunit type 3 (Homo sapiens) (UniProt Q8NEB9); experiment: Inhibition of human partial length VPS34 (S282 to H879 residues) expressed in mammalian expression system assessed as residual activity at 10 uM by kinome scan method relative to control; in short: as §2
[6] = test system: U-87 MG; experiment: Antitumour activity against human U87MG cells xenografted in ICR nude mouse assessed as tumour growth inhibition at 30 mg/kg, po every other day for 24 days relative to control; type: functional, U-87MG ATCC; conditions: 576 h, time 24 day, read-out: TGI
In short: (§3)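 Male ICR nude mice inoculated subcutaneously with 5 × 10⁶ U87MG cells. Once tumours reached about 200 mm³, mice were randomised and dosed by oral gavage every other day for 24 days. Tumour volume (length × width² × 0.5) and body weight recorded every 4 days. Inhibition = 100 × {1 − [(final − initial volume) treated]/[(final − initial volume) vehicle]}.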

[7] = test system: U-87 MG; experiment: Antitumour activity against human U87MG cells xenografted in ICR nude mouse assessed as tumour growth inhibition at 60 mg/kg, po every other day for 24 days relative to control; type: functional, organism-based; conditions: U-87MG ATCC, time 24.0 day; in short: as §3
[8] = molecular target: Cyclin-dependent kinase-like 5 (Homo sapiens) (UniProt O76039); experiment: Inhibition of human partial length CDKL5 (M1 to S337 residues) expressed in mammalian expression system assessed as residual activity at 10 uM by kinome scan method relative to control; in short: as §1
[9] = molecular target: Citron Rho-interacting kinase (Homo sapiens) (UniProt O14578); experiment: Inhibition of human partial length CIT (M68 to E432 residues) expressed in bacterial expression system assessed as residual activity at 10 uM by kinome scan method relative to control; in short: as §1
[10] = molecular target: Mitogen-activated protein kinase kinase kinase 13 (Homo sapiens) (UniProt O43283); experiment: Inhibition of human full length LZK (M1 to W966 residues) expressed in bacterial expression system assessed as residual activity at 10 uM by kinome scan method relative to control; in short: as §1
[11] = molecular target: Receptor tyrosine-protein kinase erbB-3 (Homo sapiens) (UniProt P21860); experiment: Inhibition of human partial length ERBB3 (G684 to A987 residues) expressed in mammalian expression system assessed as residual activity at 10 uM by kinome scan method relative to control; in short: as §1
[12] = molecular target: Phosphatidylinositol 4,5-bisphosphate 3-kinase catalytic subunit beta isoform (Homo sapiens, UniProt P42338); experiment: Inhibition of PI3Kbeta (unknown origin) using PIP2 as substrate measured after 1 hr by ADP-glo assay
[13] = molecular target: Membrane-associated tyrosine- and threonine-specific cdc2-inhibitory kinase (Homo sapiens) (UniProt Q99640); experiment: Inhibition of human partial length PKMYT1 (A88 to G366 residues) expressed in bacterial expression system assessed as residual activity at 10 uM by kinome scan method relative to control; in short: as §2
[14] = molecular target: Interleukin-1 receptor-associated kinase 3 (Homo sapiens) (UniProt Q9Y616); experiment: Inhibition of human partial length IRAK3 (V147 to E596 residues) expressed in bacterial expression system assessed as residual activity at 10 uM by kinome scan method relative to control; in short: as §1
[15] = molecular target: Phosphatidylinositol 4-phosphate 5-kinase type-1 gamma (Homo sapiens) (UniProt O60331); experiment: Inhibition of human full length PIP5K1C (M1 to H562 residues) expressed in bacterial expression system assessed as residual activity at 10 uM by kinome scan method relative to control; in short: as §1
[16] = molecular target: Activin receptor type-2B (Homo sapiens) (UniProt Q13705); experiment: Inhibition of human partial length ACVR2B (H169 to D504 residues) expressed in bacterial system assessed as residual activity at 10 uM by kinome scan method relative to control; in short: as §1
[17] = AUC(0 to t) in Sprague-Dawley rat at 5 mg/kg, po; type: ADME, organism-based; parameters: dose 5 mg/kg; conditions: in vivo
In short: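 Male Sprague-Dawley rats (n = 3) given a single oral gavage of 5 mg/kg as a homogeneous opaque suspension in 0.5% methylcellulose; plasma concentration-time curves used to derive mean PK parameters.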

[18] = molecular target: Ankyrin repeat and protein kinase domain-containing protein 1 (Homo sapiens) (UniProt Q8NFD2); experiment: Inhibition of human partial length ANKK1 (M1 to A305 residues) expressed in bacterial system assessed as residual activity at 10 uM by kinome scan method relative to control; in short: as §1
[19] = molecular target: Phosphatidylinositol 4,5-bisphosphate 3-kinase catalytic subunit delta isoform (Homo sapiens) (UniProt O00329); experiment: Inhibition of human partial length PIK3CD (R108 to Q1044 residues) expressed in mammalian expression system assessed as residual activity at 10 uM by kinome scan method relative to control; in short: as §2
[20] = molecular target: Receptor-interacting serine/threonine-protein kinase 4 (Homo sapiens) (UniProt P57078); experiment: Inhibition of human partial length RIPK4 (M1 to V303 residues) expressed in mammalian expression system assessed as residual activity at 10 uM by kinome scan method relative to control; in short: as §2
[21] = molecular target: BMP-2-inducible protein kinase (Homo sapiens) (UniProt Q9NSY1); experiment: Inhibition of human partial length BIKE (S34 to N329 residues) expressed in bacterial system assessed as residual activity at 10 uM by kinome scan method relative to control; in short: as §1
[22] = molecular target: Phosphatidylinositol 3-kinase C2 domain-containing subunit gamma (Homo sapiens) (UniProt O75747); experiment: Inhibition of human partial length PIK3C2G (M1 to I1446 residues) expressed in mammalian expression system assessed as residual activity at 10 uM by kinome scan method relative to control; in short: as §1
[23] = molecular target: Phosphatidylinositol 5-phosphate 4-kinase type-2 beta (Homo sapiens) (UniProt P78356); experiment: Inhibition of human full length PIP5K2B (M1 to T416 residues) expressed in bacterial expression system assessed as residual activity at 10 uM by kinome scan method relative to control; in short: as §1
Phosphatidylinositol 5-phosphate 4-kinase type-2 beta (Homo sapiens), sequence (P78356 whole entry, the tested form may be a part): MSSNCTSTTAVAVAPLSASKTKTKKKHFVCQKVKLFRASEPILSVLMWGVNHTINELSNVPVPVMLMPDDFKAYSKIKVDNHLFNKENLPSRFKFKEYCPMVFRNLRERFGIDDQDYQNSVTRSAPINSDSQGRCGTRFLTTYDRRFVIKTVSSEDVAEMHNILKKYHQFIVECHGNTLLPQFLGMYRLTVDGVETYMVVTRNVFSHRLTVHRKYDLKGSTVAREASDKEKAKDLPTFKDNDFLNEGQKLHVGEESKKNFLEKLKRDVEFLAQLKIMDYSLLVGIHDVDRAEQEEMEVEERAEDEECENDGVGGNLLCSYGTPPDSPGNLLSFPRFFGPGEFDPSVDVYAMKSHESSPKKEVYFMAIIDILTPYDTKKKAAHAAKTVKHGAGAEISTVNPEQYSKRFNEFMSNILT

Phosphatidylinositol 3-kinase C2 domain-containing subunit gamma (Homo sapiens), sequence (O75747 whole entry, the tested form may be a part): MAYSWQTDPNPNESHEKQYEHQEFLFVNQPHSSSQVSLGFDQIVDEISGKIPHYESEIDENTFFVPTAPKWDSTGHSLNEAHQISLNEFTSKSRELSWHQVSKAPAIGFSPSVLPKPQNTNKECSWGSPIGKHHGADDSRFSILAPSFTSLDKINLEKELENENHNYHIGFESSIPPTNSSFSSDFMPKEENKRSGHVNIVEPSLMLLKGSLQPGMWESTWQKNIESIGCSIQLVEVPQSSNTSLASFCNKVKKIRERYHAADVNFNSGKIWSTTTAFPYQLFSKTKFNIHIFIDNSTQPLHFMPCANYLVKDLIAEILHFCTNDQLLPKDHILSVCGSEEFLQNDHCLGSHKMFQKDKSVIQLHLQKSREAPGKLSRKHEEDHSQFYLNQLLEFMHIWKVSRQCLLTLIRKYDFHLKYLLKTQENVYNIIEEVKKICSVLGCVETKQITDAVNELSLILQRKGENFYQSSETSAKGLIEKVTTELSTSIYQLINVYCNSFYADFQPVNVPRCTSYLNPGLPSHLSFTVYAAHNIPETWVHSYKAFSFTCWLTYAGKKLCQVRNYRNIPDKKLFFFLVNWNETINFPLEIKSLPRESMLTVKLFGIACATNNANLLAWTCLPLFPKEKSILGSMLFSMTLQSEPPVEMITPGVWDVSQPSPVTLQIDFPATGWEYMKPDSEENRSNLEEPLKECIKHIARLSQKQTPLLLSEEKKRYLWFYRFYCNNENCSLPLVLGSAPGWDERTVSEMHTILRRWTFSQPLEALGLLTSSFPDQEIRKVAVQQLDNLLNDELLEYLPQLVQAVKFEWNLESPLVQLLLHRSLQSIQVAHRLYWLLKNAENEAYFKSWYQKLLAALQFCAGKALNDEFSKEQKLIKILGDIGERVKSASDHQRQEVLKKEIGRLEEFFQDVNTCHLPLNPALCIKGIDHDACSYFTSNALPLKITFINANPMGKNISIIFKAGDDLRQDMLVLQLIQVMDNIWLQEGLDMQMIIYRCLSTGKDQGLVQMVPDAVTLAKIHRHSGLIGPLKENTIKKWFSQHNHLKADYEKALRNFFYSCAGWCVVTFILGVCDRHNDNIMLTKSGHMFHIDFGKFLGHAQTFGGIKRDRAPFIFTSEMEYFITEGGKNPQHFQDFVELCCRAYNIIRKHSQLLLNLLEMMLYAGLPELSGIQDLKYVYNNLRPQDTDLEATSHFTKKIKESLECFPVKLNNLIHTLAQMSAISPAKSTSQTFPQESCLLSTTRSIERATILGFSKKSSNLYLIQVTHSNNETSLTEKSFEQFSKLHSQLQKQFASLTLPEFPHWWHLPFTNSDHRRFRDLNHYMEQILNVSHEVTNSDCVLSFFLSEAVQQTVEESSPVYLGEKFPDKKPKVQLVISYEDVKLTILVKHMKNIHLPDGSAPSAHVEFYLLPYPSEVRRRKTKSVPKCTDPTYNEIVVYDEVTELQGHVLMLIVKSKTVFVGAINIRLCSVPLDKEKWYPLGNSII
Membrane-associated tyrosine- and threonine-specific cdc2-inhibitory kinase (Homo sapiens), sequence (Q99640 whole entry, the tested form may be a part): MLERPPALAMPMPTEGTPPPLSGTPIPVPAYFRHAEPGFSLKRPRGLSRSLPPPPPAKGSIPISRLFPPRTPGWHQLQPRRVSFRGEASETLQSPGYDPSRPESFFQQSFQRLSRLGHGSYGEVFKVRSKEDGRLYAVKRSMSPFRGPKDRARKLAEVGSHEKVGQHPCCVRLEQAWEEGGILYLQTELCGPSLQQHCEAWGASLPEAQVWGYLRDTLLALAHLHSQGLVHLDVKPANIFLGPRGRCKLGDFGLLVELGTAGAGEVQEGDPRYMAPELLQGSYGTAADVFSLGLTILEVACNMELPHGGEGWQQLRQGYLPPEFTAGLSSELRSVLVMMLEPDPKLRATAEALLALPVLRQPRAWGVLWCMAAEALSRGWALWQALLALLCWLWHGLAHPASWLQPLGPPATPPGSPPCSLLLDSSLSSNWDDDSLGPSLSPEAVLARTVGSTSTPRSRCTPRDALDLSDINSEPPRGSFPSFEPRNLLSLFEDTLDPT
Interleukin-1 receptor-associated kinase 3 (Homo sapiens), sequence (Q9Y616 whole entry, the tested form may be a part): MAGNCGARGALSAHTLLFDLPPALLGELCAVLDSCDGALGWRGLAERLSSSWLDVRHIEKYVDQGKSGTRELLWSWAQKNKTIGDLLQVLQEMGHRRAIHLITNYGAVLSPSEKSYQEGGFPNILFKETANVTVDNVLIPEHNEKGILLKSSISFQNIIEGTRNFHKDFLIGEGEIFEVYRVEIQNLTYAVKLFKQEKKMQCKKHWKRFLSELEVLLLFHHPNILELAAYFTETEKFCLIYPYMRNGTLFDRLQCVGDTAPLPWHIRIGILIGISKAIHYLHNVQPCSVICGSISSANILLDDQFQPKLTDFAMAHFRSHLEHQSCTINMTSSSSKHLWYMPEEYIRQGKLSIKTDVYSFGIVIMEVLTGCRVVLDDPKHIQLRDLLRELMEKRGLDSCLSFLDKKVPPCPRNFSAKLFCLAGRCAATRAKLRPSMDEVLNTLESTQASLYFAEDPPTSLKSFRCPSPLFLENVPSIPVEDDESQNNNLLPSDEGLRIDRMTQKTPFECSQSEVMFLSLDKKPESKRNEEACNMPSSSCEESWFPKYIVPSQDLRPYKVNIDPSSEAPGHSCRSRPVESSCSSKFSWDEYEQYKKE
Cyclin-dependent kinase-like 3 (Homo sapiens), sequence (Q8IVW4 whole entry, looked up, the tested form may be a part): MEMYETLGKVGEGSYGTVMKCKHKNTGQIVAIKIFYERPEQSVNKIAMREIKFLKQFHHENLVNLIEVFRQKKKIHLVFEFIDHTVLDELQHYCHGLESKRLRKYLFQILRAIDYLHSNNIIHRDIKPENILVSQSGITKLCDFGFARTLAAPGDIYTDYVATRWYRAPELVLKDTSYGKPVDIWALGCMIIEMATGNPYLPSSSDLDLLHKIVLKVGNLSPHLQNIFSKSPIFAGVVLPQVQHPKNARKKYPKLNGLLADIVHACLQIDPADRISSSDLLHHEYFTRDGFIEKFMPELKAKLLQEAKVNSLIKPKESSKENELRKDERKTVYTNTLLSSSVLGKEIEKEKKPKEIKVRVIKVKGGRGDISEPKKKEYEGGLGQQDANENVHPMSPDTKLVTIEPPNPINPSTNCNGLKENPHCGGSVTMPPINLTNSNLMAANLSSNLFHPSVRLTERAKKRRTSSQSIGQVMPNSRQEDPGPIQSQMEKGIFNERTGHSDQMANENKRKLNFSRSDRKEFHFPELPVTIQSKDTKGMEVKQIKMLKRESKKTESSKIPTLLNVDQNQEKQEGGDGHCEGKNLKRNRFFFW
Phosphatidylinositol 4-phosphate 5-kinase type-1 gamma (Homo sapiens), sequence (O60331 whole entry, the tested form may be a part): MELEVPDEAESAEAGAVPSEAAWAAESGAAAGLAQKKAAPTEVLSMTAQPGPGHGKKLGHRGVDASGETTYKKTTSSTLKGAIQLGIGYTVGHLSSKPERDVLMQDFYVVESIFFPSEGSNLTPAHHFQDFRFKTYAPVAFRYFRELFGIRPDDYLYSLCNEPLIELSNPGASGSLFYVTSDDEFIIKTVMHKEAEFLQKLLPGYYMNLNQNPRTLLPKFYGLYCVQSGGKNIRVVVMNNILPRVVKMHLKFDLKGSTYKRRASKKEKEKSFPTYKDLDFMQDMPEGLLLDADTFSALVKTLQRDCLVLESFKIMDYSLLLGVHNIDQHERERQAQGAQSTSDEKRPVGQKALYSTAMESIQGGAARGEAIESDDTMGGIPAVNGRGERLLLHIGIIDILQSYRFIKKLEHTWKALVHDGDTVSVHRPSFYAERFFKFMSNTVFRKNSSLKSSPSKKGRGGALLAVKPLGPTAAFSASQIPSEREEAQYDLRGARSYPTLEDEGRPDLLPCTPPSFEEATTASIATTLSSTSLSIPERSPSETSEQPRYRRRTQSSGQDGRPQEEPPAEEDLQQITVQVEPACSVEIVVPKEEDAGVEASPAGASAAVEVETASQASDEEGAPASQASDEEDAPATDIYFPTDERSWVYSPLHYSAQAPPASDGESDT
Activin receptor type-2B (Homo sapiens), sequence (Q13705 whole entry, the tested form may be a part): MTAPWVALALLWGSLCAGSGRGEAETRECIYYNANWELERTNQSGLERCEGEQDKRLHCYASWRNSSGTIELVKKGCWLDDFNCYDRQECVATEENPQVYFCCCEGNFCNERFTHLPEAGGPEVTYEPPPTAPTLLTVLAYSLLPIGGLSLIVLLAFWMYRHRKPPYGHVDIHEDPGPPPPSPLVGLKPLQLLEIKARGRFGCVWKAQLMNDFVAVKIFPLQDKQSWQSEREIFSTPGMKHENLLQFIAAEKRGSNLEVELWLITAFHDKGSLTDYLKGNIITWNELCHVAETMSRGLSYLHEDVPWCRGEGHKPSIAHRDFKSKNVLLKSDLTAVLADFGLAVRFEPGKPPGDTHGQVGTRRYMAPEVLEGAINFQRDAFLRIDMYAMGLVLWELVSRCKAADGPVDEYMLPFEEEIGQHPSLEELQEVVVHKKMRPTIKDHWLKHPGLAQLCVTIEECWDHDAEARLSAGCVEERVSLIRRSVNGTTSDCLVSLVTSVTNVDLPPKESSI

Activity [1]: 63%
GI50 [2]: 140 nM
Activity [3]: 87%
Activity [4]: 100%
Activity [5]: 0.1%
Activity [8]: 69%
Activity [9]: 71%
Activity [10]: 53%
Activity [11]: 89%
IC50 [12]: 0.67 nM
Activity [13]: 70%
Activity [14]: 24%
Activity [15]: 35%
Activity [16]: 100%
AUC(0-t) [17]: 1340 ng·h/mL
Activity [18]: 100%
Activity [19]: 0%
Activity [20]: 82%
Activity [21]: 49%
Activity [22]: 0%
Activity [23]: 9.4%
Compound: COc1ncc(-c2ccc3nccc(/C(C)=C/C(=O)N4CCN(C)CC4)c3c2)cc1NS(=O)(=O)c1ccc(F)cc1F
inhibition in vivo at 30 mg/kg [6]: 93.5%
TGI [7]: Active
